Data taken from ChEMBL document CHEMBL2146434, “Synthesis and biological evaluation of new amino acid and dipeptide derivatives of neocryptolepine as anticancer agents” (J Med Chem, 2012).

Legend:
LoVo = experiment: Cytotoxicity against human LoVo cells after 72 hrs by SRB assay; type: functional, cell-based
Outline: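 IC50 is the compound concentration giving 50% inhibition of cell proliferation. It was determined on normal mouse BALB/3T3 fibroblasts and on human A549, MCF-7 and LoVo cancer lines, with doxorubicin hydrochloride and DiMIQ as reference compounds.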

[1] = Octanol-water partition coefficient, log P of the compound at pH 2.2; type: physicochemical
[2] = Octanol-water partition coefficient, log P of the compound at pH 5; type: physicochemical
[3] = system: Lewis lung carcinoma cell line; experiment: Antineoplastic activity against mouse LLC cells xenografted in C57BL/6 mouse assessed as tumor growth inhibition at 100 mg/kg/day measured on day 17; details: 408 h, read-out: TGI
[4] = system: Lewis lung carcinoma cell line; experiment: Antineoplastic activity against mouse LLC cells xenografted in C57BL/6 mouse assessed as tumor growth inhibition at 100 mg/kg/day measured on day 11; details: 264 h, read-out: TGI
[5] = system: Lewis lung carcinoma cell line; experiment: Antineoplastic activity against mouse LLC cells xenografted in C57BL/6 mouse assessed as tumor growth inhibition at 100 mg/kg/day measured on day 14; details: 336 h, read-out: TGI
[6] = system: Lewis lung carcinoma cell line; experiment: Antineoplastic activity against mouse LLC cells xenografted in C57BL/6 mouse assessed as tumor growth inhibition at 100 mg/kg/day measured on day 16; details: 384 h, read-out: TGI
[7] = system: Lewis lung carcinoma cell line; experiment: Antineoplastic activity against mouse LLC cells xenografted in C57BL/6 mouse assessed as tumor growth inhibition at 100 mg/kg/day measured on day 18; details: 432 h, read-out: TGI
[8] = system: Lewis lung carcinoma cell line; experiment: Antineoplastic activity against mouse LLC cells xenografted in C57BL/6 mouse assessed as tumor growth inhibition at 100 mg/kg/day measured on day 21; details: 504 h, read-out: TGI
[9] = system: Lewis lung carcinoma cell line; experiment: Antineoplastic activity against mouse LLC cells xenografted in C57BL/6 mouse assessed as tumor growth inhibition at 100 mg/kg/day measured on day 23; details: 552 h, read-out: TGI
[10] = system: Lewis lung carcinoma cell line; experiment: Antineoplastic activity against mouse LLC cells xenografted in C57BL/6 mouse assessed as tumor growth inhibition at 100 mg/kg/day measured on day 12; details: 288 h, read-out: TGI
[11] = system: Lewis lung carcinoma cell line; experiment: Antineoplastic activity against mouse LLC cells xenografted in C57BL/6 mouse assessed as tumor growth inhibition at 100 mg/kg/day measured on day 19; details: 456 h, read-out: TGI
[12] = system: Lewis lung carcinoma cell line; experiment: Antineoplastic activity against mouse LLC cells xenografted in C57BL/6 mouse assessed as tumor growth inhibition at 100 mg/kg/day measured on day 24; details: 576 h, read-out: TGI

Structure (SMILES) | IC50 (LoVo) [nM] | logP [1] | logP [2] | inhibition in vivo at 100 mg/kg/day [3] [%] | inhibition in vivo at 100 mg/kg/day [4] [%] | inhibition in vivo at 100 mg/kg/day [5] [%] | inhibition in vivo at 100 mg/kg/day [6] [%] | inhibition in vivo at 100 mg/kg/day [7] [%] | inhibition in vivo at 100 mg/kg/day [8] [%] | inhibition in vivo at 100 mg/kg/day [9] [%] | inhibition in vivo at 100 mg/kg/day [10] [%] | inhibition in vivo at 100 mg/kg/day [11] [%] | inhibition in vivo at 100 mg/kg/day [12] [%]
Cc1c2c3ccccc3nc-2n(C)c2ccccc12 | 200 | -1 | 2 |  |  |  |  |  |  |  |  |  | 
O=P1(N(CCCl)CCCl)NCCCO1 (stereo not drawn) [CYCLOPHOSPHAMIDE ANHYDROUS] |  |  |  | 37 | 49.8 | 36.8 | 31.9 | 12.5 | 21.3 | 30.4 | 24.1 | 40 | 0
